Results from PubChem BioAssay.
Activity calls are given as the source filed them.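 How the source made its calls, unless noted: active means visually confirmed hit in the image check and inhibition above 20%; inconclusive means visually confirmed hit but inhibition not above 20%; inactive means no visual hit in the image check.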

How the values were obtained:
[1] = inhibitors of TNFa-induced NFkB p65 translocation, primary screen, imaging, HUVEC, MLSMR starter and 10KST1 sets (AID 438;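 active means inhibition above 20% together with a positive visual image hit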;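 further: compound added about 3h40 before a 20 min TNFalpha stimulation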;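 on inhibition: signal is the nuclear over cytoplasmic p65 intensity ratio per well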); conditions: HUVEC TNFa-induced p65 nuclear translocation; cell count: measured here: nuclei count (cytotoxicity indicator), at 2.08 µM; inhibition: at 2 µM, stronger effect = higher value, 0% TNFa-plus-vehicle, 100% no-TNFa wells
[2] = reduction of polyQ htt aggregates in cells – imaging, exon1htt(103Q)mCFP cells, high-content imaging, primary screen (AID 483;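 active means visual image review flags a hit and inhibition of aggregation exceeds 20%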;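 further: compound exposure lasted 3 days before fixation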;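 on nuclei count: percent of the per-plate median nuclei count of sample wells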); conditions: exon1htt(103Q)mCFP cell line, aggregate imaging, at 2 µM; inhibition of aggregation: stronger effect = higher value; nuclei count: measured here: cell count, toxicity
[3] = endothelial E-selectin expression blockers – imaging, HUVEC, immunofluorescence, MLSMR starter and 10KST1 sets, primary screen (AID 487); conditions: HUVEC TNFalpha-induced E-selectin immunofluorescence imaging, at 2 µM; inhibition: stronger effect = higher value; nuclei count: measured here: cell number, toxicity;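 on inhibition: signal is fraction of cell area covered by stained E-selectin grains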;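 on nuclei count: 100% = median nuclei count of all wells on the same plate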
[4] = target: Voltage-gated potassium channel subunit beta-2 (Rattus norvegicus) (UniProt P62483); test: inhibitors of rat Kvbeta2 reductase activity – biochemical, NADPH fluorescence, primary screen (AID 622;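 active means fluorescence slope higher than the sample average by over 3 SD, cut at about -0.22 in these data, passing the limit was not always enough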;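 further: slope of raw intensity against log time taken from 70 to 1610 s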); conditions: recombinant KvBeta, 4-cyanobenzaldehyde reduction, at 10 µM, stronger effect = higher value
[5] = target: Voltage-gated potassium channel subunit beta-2 (Rattus norvegicus) (UniProt P62483); test: enhancers of rat Kvbeta2 NADPH turnover – biochemical, NADPH fluorescence, primary screen (AID 623;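 active means NADPH fluorescence slope more negative than the mean of all samples by about 3 SD, 99.7% confidence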;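 further: fluorescence intensity change per second fitted from 20 to 320 s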); conditions: Recombinant KvBeta, NADPH fluorescence decrease slope, 10 min; at 10 µM; stronger effect = lower value
[6] = target: Muscarinic acetylcholine receptor M4 (Homo sapiens) (UniProt P08173); test: M4-linked GIRK flux change, two-sided – cell-based, HEK293 M4/GIRK, thallium flux, BTC-AM, M4 allosteric agonist project, primary screen (AID 625;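 active means fluorescence slope after compound addition differing from the mean of all tested samples at 99.7% confidence, mostly higher but some lower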;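 further: thallium influx through GIRK channels coupled to M4 in HEK293 cells with BTC-AM dye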); conditions: at 10 µM, actives lie on both sides
How it was run: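 Assay system: HEK293 cells with M4 receptor and GIRK channels / Controls: carbachol and DMSO controls / Schedule: 1 h dye loading, 2 min kinetic read / Technique: kinetic fluorescence with BTC-AM dye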

[7] = blockers of RIG-like receptor reporter activation – cell-based, Sendai virus stimulus, luciferase, 10K MLSCN set, TLR/RLR signaling modifier project, primary screen (AID 602276;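 active means inhibition at or above 50% at 10 µM; inactive means inhibition below 50%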;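 further: firefly luciferase from ISG56 promoter only with Renilla not read in this screen; 0% = Sendai virus plus DMSO and 100% = medium plus DMSO without virus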); conditions: HEK293 RL24 IRF3 luciferase reporter, at 10 µM, stronger effect = higher value
[8] = TLR3 IRF3 reporter activation blockers – cell-based, poly I:C stimulus, luciferase, 10K MLSCN set, primary screen (AID 602277;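 active means inhibition of the reporter signal at or above 50%; inactive means inhibition below 50%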); conditions: HEK293-TLR3 RL24 IRF3 luciferase reporter, at 10 µM, stronger effect = higher value

Chain of Muscarinic acetylcholine receptor M4 (Homo sapiens) (P08173 whole entry, looked up): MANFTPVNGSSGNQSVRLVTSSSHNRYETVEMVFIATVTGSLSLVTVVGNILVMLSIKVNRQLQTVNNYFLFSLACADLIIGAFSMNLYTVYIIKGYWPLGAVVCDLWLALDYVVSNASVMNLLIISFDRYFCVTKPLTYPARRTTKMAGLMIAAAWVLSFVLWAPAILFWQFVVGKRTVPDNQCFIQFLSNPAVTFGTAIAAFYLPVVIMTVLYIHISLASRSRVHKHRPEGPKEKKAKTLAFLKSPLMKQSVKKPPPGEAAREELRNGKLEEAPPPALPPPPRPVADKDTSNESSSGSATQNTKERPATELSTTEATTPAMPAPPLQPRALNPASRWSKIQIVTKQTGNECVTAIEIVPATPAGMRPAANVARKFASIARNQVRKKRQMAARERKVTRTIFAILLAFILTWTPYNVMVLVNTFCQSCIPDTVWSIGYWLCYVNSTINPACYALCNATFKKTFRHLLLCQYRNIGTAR
Chain of Voltage-gated potassium channel subunit beta-2 (Rattus norvegicus) (P62483 whole entry, looked up): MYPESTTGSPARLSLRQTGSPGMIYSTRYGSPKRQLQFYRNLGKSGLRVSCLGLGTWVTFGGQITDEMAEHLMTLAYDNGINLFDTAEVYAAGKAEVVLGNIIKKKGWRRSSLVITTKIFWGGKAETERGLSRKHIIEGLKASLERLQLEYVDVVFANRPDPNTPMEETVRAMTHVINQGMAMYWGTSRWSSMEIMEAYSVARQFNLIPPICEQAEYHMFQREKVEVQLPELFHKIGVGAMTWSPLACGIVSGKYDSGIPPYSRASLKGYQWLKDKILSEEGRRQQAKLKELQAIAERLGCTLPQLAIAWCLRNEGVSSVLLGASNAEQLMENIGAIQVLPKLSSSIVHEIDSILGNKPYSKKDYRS

SMILES	cell count [1]	inhibition [1]	inhibition of aggregation [2]	nuclei count [2] [%]	inhibition [3]	nuclei count [3] [%]	fluorescence slope [4]	NADPH fluorescence slope [5]	fluorescence slope [6]	inhibition [7]	inhibition [8]
Cc1ccc2c(c1C)NC(C)CC2C (stereo not drawn)	553	9.8% (inactive)	5.9% (inactive)	101	35.5% (inactive)	100	-0.604 (inactive)	-2.8e-05 (inactive)	0.0052 (inactive)	11.1% (inactive)	13.6% (inactive)
CCOC(=O)CCC(=O)c1c(C)oc2ccc(OC)cc12	447	-6.3% (inactive)	4.8% (inactive)	98.5	46.7% (inactive)	118	-0.583 (inactive)	4e-05 (inactive)	0.00919 (inactive)	-14.6% (inactive)	-30.6% (inactive)
Cc1ccc(C(C)C)c(OCCCN2CC(C)OC(C)C2)c1 (stereo not drawn)	344	-3.9% (inactive)	-17.9% (inactive)	106	-2.6% (inactive)	100	-0.243 (inactive)	-5.1e-06 (inactive)	0.00607 (inactive)	8.84% (inactive)	26.1% (inactive)
COc1ccccc1CNS(=O)(=O)c1cccc(S(=O)(=O)N2CCOCC2)c1	676	25.1% (inactive)	7.8% (inactive)	116	19.5% (inactive)	117	-0.401 (inactive)	2.6e-05 (inactive)	0.00588 (inactive)	10.7% (inactive)	19.2% (inactive)
Cn1cccc1-c1nc2ccc(NC(=O)c3ccco3)cc2[nH]1	293	-0.9% (inactive)	-0.8% (inactive)	86.3	-8.2% (inactive)	110	-0.429 (inactive)	1e-06 (inactive)	0.00457 (inactive)	-37.6% (inactive)	-102% (inactive)
COc1ccc(C(C)(C)C)cc1NC(=O)Nc1ccc2c(c1)OCO2	433	2.7% (inactive)	7.4% (inactive)	102	-13.1% (inactive)	96.8	-0.577 (inactive)	-8.3e-06 (inactive)	0.0063 (inactive)	-6.55% (inactive)	-2.75% (inactive)
Cc1cccc(N(C)C(=O)c2coc(=O)c3ccccc23)c1	199	-0.8% (inactive)	-9.3% (inactive)	105	-1.9% (inactive)	104	-0.563 (inactive)	1.4e-05 (inactive)	0.00467 (inactive)	14.1% (inactive)	26.6% (inactive)
O=C(CNS(=O)(=O)c1ccc(Br)s1)N1CCN(c2ncccn2)CC1	352	2.7% (inactive)	13.7% (inactive)	101	-48.3% (inactive)	86.3	-0.532 (inactive)	-0.000106 (inactive)	0.00447 (inactive)	-5.84% (inactive)	-10.7% (inactive)
O=C(OCc1cccs1)c1ccccc1NS(=O)(=O)c1ccc2c(c1)OCCO2	709	-6.7% (inactive)	10.3% (inactive)	84.5	9.5% (inactive)	108	-0.626 (inactive)	-2.4e-05 (inactive)	0.00639 (inactive)	3.25% (inactive)	-18.1% (inactive)
O=C(NC1CCCC1)c1cc(-c2cccs2)on1	443	-5.1% (inactive)	-2.2% (inactive)	99.3	16.1% (inactive)	105	-0.441 (inactive)	-2.8e-06 (inactive)	0.00483 (inactive)	-40.4% (inactive)	-146% (inactive)
Cc1ccccc1CS(=O)(=O)CCC(=O)N1CCN(c2ccc(N3CCOCC3)nn2)CC1	318	-0.9% (inactive)	-19.9% (inactive)	81	-146% (inactive)	87.2	-0.424 (inactive)	-8.7e-08 (inactive)	0.00541 (inactive)	3.04% (inactive)	12.2% (inactive)
N#C[C@@H]1[C@@H]2C(=O)N(c3ccc4c(c3)OCCO4)C(=O)[C@@H]2C2c3ccccc3C=CN21 (stereo partly drawn)	351	0.5% (inactive)	6.7% (inactive)	107	-62.1% (inactive)	106	-0.6 (inactive)	-2.2e-05 (inactive)	0.00563 (inactive)	-1.7% (inactive)	-13.1% (inactive)
COc1ccccc1-c1nc(C(F)(F)F)c(OC)o1	469	-3.3% (inactive)	-0.2% (inactive)	120	-126% (inactive)	215	-0.423 (inactive)	-9.3e-07 (inactive)	0.00491 (inactive)	21.1% (inactive)	11.8% (inactive)
COc1cccc(-c2noc(CCC(=O)NC3CCCCC3)n2)c1	433	-12.7% (inactive)	-6.8% (inactive)	112	-39.4% (inactive)	108	-0.461 (inactive)	-4.1e-05 (inactive)	0.00539 (inactive)	11% (inactive)	15.2% (inactive)
CCN(CC)C(=O)CN(c1cc(Cl)ccc1OC)S(C)(=O)=O	776	-2.4% (inactive)	-2.7% (inactive)	108	41.2% (inactive)	96	-0.577 (inactive)	4.8e-07 (inactive)	0.00573 (inactive)	7.69% (inactive)	10.1% (inactive)
Cn1c(=O)n(C)c2cc(CNc3ccc(N4CCOCC4)c(C(=O)O)c3)ccc21	350	-0.2% (inactive)	3% (inactive)	107	-9.8% (inactive)	110	-0.423 (inactive)	0.00012 (inactive)	0.00799 (inactive)	13.1% (inactive)	5.3% (inactive)
COc1cccc(/C(O)=C2/C(=O)C(=O)N(CCN3CCOCC3)C2c2cccnc2)c1 (stereo not drawn)	270	15% (inactive)	5.3% (inactive)	107	-37.6% (inactive)	117	-0.576 (inactive)	-1.6e-05 (inactive)	0.00687 (inactive)	-4.6% (inactive)	9.66% (inactive)
Cc1ccccc1NC(=O)C1CCC(C)(C(=O)O)C1(C)C (stereo not drawn)	485	3.5% (inactive)	1.6% (inactive)	94.4	-269% (inactive)	109	-0.581 (inactive)	1.1e-05 (inactive)	0.00574 (inactive)	-5.54% (inactive)	8.98% (inactive)
COc1ccc(C(F)(F)F)cc1NC(=O)c1nc2nc(C)cc(C(F)F)n2n1	800	16.4% (inactive)	14.9% (inactive)	94.5	-22.3% (inactive)	103	-0.498 (inactive)	-2e-05 (inactive)	0.00547 (inactive)	5.86% (inactive)	10.9% (inactive)
CCc1ccc2c(CN(CC)Cc3nc4ccccc4c(=O)[nH]3)cc(=O)oc2c1	530	1.4% (inactive)	2% (inactive)	114	-23.3% (inactive)	107	-0.57 (inactive)	5.5e-06 (inactive)	0.00486 (inactive)	17.1% (inactive)	26.9% (inactive)
CCN(CC)S(=O)(=O)c1ccc2oc(C(=O)O)c(C)c2c1	335	12.8% (inactive)	39.6% (inactive)	85.6	-89.3% (inactive)	104	-0.473 (inactive)	0.000115 (inactive)	0.00522 (inactive)	5.96% (inactive)	11.9% (inactive)
O=C(Nc1ccc2nn(-c3ccccc3)nc2c1)c1ccc(Br)o1	355	-1.7% (inactive)	9.1% (inactive)	106	6.4% (inactive)	101	-0.213 (inactive)	-2.9e-05 (inactive)	0.00781 (inactive)	-22.8% (inactive)	-70.4% (inactive)
Cc1sc2nc(SCC(=O)NCc3ccco3)n(CCc3ccccc3)c(=O)c2c1C	589	-17.7% (inactive)	-11.6% (inactive)	101	-45.3% (inactive)	108	-0.394 (inactive)	5.5e-06 (inactive)	0.0086 (inactive)	13.1% (inactive)	0.6% (inactive)
CCCCNC(=O)c1c(C)cc(=O)oc1C	541	-21.8% (inactive)	-12.9% (inactive)	141	-29% (inactive)	106	-0.531 (inactive)	-2.1e-05 (inactive)	0.0056 (inactive)	18.4% (inactive)	14% (inactive)
Cc1sc2ncnc(OCC(=O)N3CCN(S(=O)(=O)c4ccc(Cl)cc4)CC3)c2c1C	682	-9.4% (inactive)	-30.8% (inactive)	122	-50.8% (inactive)	124	-0.612 (inactive)	-4.9e-06 (inactive)	0.00511 (inactive)	-76.1% (inactive)	98.9% (active)
COc1ccc(Cc2nc3ccc(S(N)(=O)=O)cc3[nH]2)cc1OC	423	-22.9% (inactive)	18.8% (inactive)	58.6	75.1% (active)	59.2	-0.553 (inactive)	-2.6e-05 (inactive)	0.00712 (inactive)	9.58% (inactive)	8.25% (inactive)
CCOC(=O)C1=C(C)Nc2ncnn2C1c1cc(OC)ccc1OC (stereo not drawn)	465	4.5% (inactive)	-7.4% (inactive)	97.1	-356% (inactive)	126	-0.236 (inactive)	-2.1e-05 (inactive)	0.00778 (inactive)	16.3% (inactive)	1.62% (inactive)
COc1cc2nc(C3CCC3)n(NC(=O)C3CCCC(OC)C3)c(=O)c2cc1OC (stereo not drawn)	609	-8.8% (inactive)	-18% (inactive)	106	-30.3% (inactive)	107	-0.266 (inactive)	-1.2e-05 (inactive)	0.00583 (inactive)	15.8% (inactive)	9.02% (inactive)
